# Assay results pooled from the literature.
# Protocols differ between the studies behind these lines.
# Target: MAP kinase-activated protein kinase 2 (MAPKAPK2, Homo sapiens, UniProt P49137)
SMILES,test,conditions,quantity,result
CC(C)(C)c1cc(C=C(C#N)C#N)cc(Br)c1O,"enzyme activity, inhibitor",0.5 µM,remaining activity,92.3%
C#Cc1n[nH]c2c(-c3cn(C(C)c4ccccn4)c(=O)[nH]c3=O)cc(F)cc12 (centres unmarked),"enzyme activity, inhibitor",1 µM,inhibition,13.1%
COc1cc(Nc2ncc(F)c(Nc3ccc4c(n3)NC(=O)C(C)(C)O4)n2)cc(OC)c1OC,binding,10 µM,inhibition,0%
Cn1cc(-c2cccc(N3CCc4c(sc5c4CC(C)(C)C5)C3=O)c2CO)cc(Nc2ccncn2)c1=O,"enzyme activity, inhibitor",1 µM,inhibition,-5%
O=c1[nH]c2ccccc2n1C1CCN(Cc2ccc(-c3[nH]c4cc5ncnc5cc4nc3-c3ccccc3)cc2)CC1,cell-free assay,0.5 µM,remaining signal,98.7%
Cn1cc(-c2cc(F)cc(N3CCn4c(cc5c4CCCC5)C3=O)c2CO)cc(Nc2ccc(N3CCN(C4COC4)CC3)cn2)c1=O,"enzyme activity, inhibitor",0.1 µM,inhibition,5%
Cn1cncc1[C@@](O)(COc1ccc(C#N)cc1-c1ccc(OC(F)(F)F)cc1)c1ccc(C#N)cc1,"cell-free assay, competition with immobilised ligand",1 µM,remaining binding,61%
COc1cc(Cl)c(C(=O)N[C@@H](CN[C@H]2CC[C@@H](N)CC2)Cc2ccc(C#N)cc2)cc1-c1ccc(CN[C@H](C)c2ccc(C)cc2)o1,"enzyme activity, inhibitor",1 µM,remaining activity,107%
COc1ncccc1-c1cnn2ccc(N3CCN(C(=O)OC(C)C)CC3)nc12,"binding, competition with immobilised ligand",1 µM,remaining binding,100%
Nc1ncc(-c2nc(N3CCOCC3)nc(N3CCOCC3)n2)c(C(F)F)n1,"binding, competition with immobilised ligand",10 µM,remaining binding,85%
Cc1nn(C)cc1-c1nc2c(N3CCN(Cc4ccc(Cl)cc4)CC3)c(Cl)cnc2[nH]1,"binding, competition with immobilised ligand",1 µM,remaining binding,100%
